Assay results pooled from the literature.
Lines come from different studies, so protocols differ.
Target: Peripheral plasma membrane protein CASK (CASK, Homo sapiens, UniProt O14936)
Sequence (O14936 1-926, as in one of the studies): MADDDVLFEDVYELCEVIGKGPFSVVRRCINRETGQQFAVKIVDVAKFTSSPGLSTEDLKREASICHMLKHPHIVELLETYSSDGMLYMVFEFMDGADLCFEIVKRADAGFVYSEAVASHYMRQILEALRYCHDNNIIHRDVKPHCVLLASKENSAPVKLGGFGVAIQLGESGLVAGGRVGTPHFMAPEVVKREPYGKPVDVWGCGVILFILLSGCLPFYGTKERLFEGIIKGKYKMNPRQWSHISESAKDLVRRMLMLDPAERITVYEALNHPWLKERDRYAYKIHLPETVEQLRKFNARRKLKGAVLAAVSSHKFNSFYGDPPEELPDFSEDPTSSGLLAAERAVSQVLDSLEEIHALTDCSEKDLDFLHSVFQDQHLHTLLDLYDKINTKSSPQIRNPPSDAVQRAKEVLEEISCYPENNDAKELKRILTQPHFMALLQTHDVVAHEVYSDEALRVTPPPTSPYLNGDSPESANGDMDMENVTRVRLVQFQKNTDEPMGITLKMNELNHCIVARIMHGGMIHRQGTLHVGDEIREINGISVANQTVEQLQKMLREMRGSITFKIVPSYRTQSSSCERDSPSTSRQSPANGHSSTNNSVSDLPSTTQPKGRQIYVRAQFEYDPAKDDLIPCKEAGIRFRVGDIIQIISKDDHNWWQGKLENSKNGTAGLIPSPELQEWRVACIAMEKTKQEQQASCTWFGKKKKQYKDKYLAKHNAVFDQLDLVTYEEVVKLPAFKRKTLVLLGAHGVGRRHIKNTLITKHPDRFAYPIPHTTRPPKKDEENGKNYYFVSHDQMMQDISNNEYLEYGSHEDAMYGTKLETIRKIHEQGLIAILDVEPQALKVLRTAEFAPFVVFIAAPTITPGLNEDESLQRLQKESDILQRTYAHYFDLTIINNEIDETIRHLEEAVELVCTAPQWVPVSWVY

SMILES | observed | method | tested at | remaining binding
c1cncc(-c2cccc(Nc3nccc(NC4CCCCC4)n3)c2)c1 | binding | competition with immobilised ligand | 10 µM | 76%
CNC(=O)[C@@H]1CC[C@@H](n2c(-c3ccc4cnccc4c3)nc3ccc(C(=O)NCc4cccc(C(N)=O)c4)cc32)C1 | binding | competition with immobilised ligand | 1 µM | 82%
O=c1nc(-c2ccccn2)sc2ccccc12 | binding | competition with immobilised ligand | 1 µM | 84%
C[C@@H]1CCN(c2nccc(-c3cnn4ncccc34)n2)C1 | binding |  | 1 µM | 84%
O=C(NCCCN1CCOCC1)c1ccc(Nc2nccc(-c3cc4ccccc4s3)n2)cc1 | binding | competition with immobilised ligand | 1 µM | 100%
O=C(Nc1cccnn1)N1CCC(=Cc2cccc(Oc3ccc(C(F)(F)F)cn3)c2)CC1 | cell-free assay | competition with immobilised ligand | 1 µM | 92%
COc1cnc(Nc2cccc(S(N)(=O)=O)c2)nc1N1CCN(c2ccccc2)C(=O)C1 | binding | competition with immobilised ligand | 1 µM | 79%
CSc1cccnc1N1CCN(Cc2nc3ccccc3[nH]2)CC1 | cell-free assay | competition with immobilised ligand | 1 µM | 100%
F[C@@H]1CCN(c2nccc(-c3cnn4ncccc34)n2)C1 | binding |  | 1 µM | 100%
O=C(c1ccc(Nc2ncc(Cl)c(-c3cc4ccccc4s3)n2)cc1)N1CCC(N2CCCC2)CC1 | binding | competition with immobilised ligand | 1 µM | 74%
COc1ncc2cc3ccccc3nc2c1C#N | cell-free assay | competition with immobilised ligand | 5 µM | 99%
N#CC1(c2ccccn2)CCN(Cc2cc(C(=O)N3CCCC3)c(=O)n3ccccc23)CC1 | cell-free assay | competition with immobilised ligand | 1 µM | 100%
N[C@H]1CCN(c2nccc(-c3cnn4ncccc34)n2)C1 | binding | competition with immobilised ligand | 1 µM | 100%
O=C(Nc1c[nH]nc1C(=O)NC1CCNCC1)c1cc(F)cc(F)c1 | binding | competition with immobilised ligand | 1 µM | 66%
CCN1CCN(Cc2ccc(C(=O)Nc3ccc(C)c(Oc4ccc5c(c4)CC(=O)N5)c3)cc2C(F)(F)F)CC1 | binding | competition with immobilised ligand | 1 µM | 100%
CC1CCCN1c1nccc(-c2cnn3ncccc23)n1 (stereo not drawn) | binding | competition with immobilised ligand | 1 µM | 100%
FC(F)(F)c1ccc2c(c1)nc(-c1cccnc1)n2C1CC1 | cell-free assay | competition with immobilised ligand | 1 µM | 100%
COc1ccnn2ncc(-c3ccnc(N(C)C)n3)c12 | binding |  | 1 µM | 96%
Cn1nc(C(F)(F)F)cc1-c1cnc(N2CCc3cc(S(=O)(=O)Nc4c(F)cc(Cl)cc4F)cc(N4CCCC4=O)c32)nc1 | cell-free assay | competition with immobilised ligand | 1 µM | 77%
Cc1cnc(Nc2ccc(C(=O)N3CCC(N4CCCC4)CC3)cc2)nc1-c1cc2ccccc2s1 | binding | competition with immobilised ligand | 1 µM | 100%
CN(c1nccc(-c2cnn3ncccc23)n1)C1CC1 | binding |  | 1 µM | 100%
